The term MIC denotes the least concentration at which growth counts as inhibited.

Results on 3 compounds are retold here after PMC5378063 (Medicinal chemistry (Shariqah (United Arab Emirates)), 2009).

Values after ≈ are worked out from the molar mass of the structure shown. Bounds are passed on as bounds.

In test [1] the test system is M.tuberculosis H37Rv RFPr. The test can be described thus: MIC, agar dilution method. In kind it is cell-based, Mycobacterium tuberculosis. (In general: In agar dilution the substance is mixed into plates at graded concentrations.)
The test system of test [2] is M.smegmatis Takeo. The test can be described thus: MIC, agar dilution method. Type of test: cell-based.
Test [3] concerns M.aurum. Put plainly: MIC, agar dilution method. In kind it is cell-based.
The subject of test [4] is M.avium Flamingo. The test can be described thus: MIC, agar dilution method. Type of test: cell-based.
The subject of test [5] is M.tuberculosis H37Rv INHr. The test can be described thus: MIC, agar dilution method. Type of test: cell-based, Mycobacterium tuberculosis.
The subject of test [6] is M.intracellulare ATCC15984. The test can be described thus: MIC, agar dilution method. In kind it is cell-based.
Test [7] deals with bacterial growth. The test can be described thus: In vitro rescue studies with vitamin K supplementation. The following applies: 22a ~2μM; vitamin K even at 400 μM. In kind it is cell-based.
Test [8] deals with M.tuberculosis H37Rv. Put plainly: MIC, agar dilution method. In kind it is cell-based, Mycobacterium tuberculosis.
The test system of test [9] is M.fortuitum NIHJ1615. Put plainly: MIC, agar dilution method. In kind it is cell-based.
Test [10] relates to M.bovis BCG Tokyo. Put plainly: MIC, agar dilution method. In kind it is cell-based.
In test [11] the test system is nonreplicating Mtb. The test can be described thus: Killing of nonreplicating bacteria, Wayne low oxygen model. In kind it is cell-based, Mycobacterium tuberculosis. The method, boiled down: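 Aerobic preculture diluted 100-fold into tubes sealed with rubber septa, degassed with N₂ and held anaerobically for 24 days, into nonreplicating phase 2 of a modified Wayne model. Test compound in degassed solution was added and incubation continued for 96 h. Suspensions were then diluted and plated, grown aerobically at 37 °C, and colonies counted.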

For test [12], the system named is DosS or DosR. Put plainly: DosS/DosR upregulation. In kind it is cell-based, Mycobacterium tuberculosis. The following applies: unpublished data.
[13] abbreviates: 10 μg/mL, 96 h exposure after 24 days anaerobic.
Where [14] appears, read: Mycobacterium tuberculosis, H37RV.
Setting [15] is: Mycobacterium intracellulare, ATCC15984.
The mark [16] stands for this setting: Mycobacterium tuberculosis variant bovis BCG, BCG.

Take `C=CCN(C)CCCCCCCCOc1ccc(C(=O)c2ccc(Cl)cc2)c(O)c1` [22a, allylaminomethanone-A]: the minimum inhibitory concentration (MIC) was 1.5 µg/mL (≈ 3.49 µM) in test [1] (M.tuberculosis H37Rv RFPr, agar dilution); 12.5 µg/mL (≈ 29.1 µM) in test [2]; 6.3 µg/mL (≈ 14.7 µM) in test [3]; 6.3 µg/mL (≈ 14.7 µM) in test [4] (M.avium Flamingo, agar dilution); 1.5 µg/mL (≈ 3.49 µM) in [5] (M.tuberculosis H37Rv INHr, agar dilution); 6.3 µg/mL (≈ 14.7 µM) in test [6] (M.intracellulare ATCC15984, agar dilution). For the same compound, the MIC in test [8] (M.tuberculosis H37Rv, agar dilution) was found to be 1.0 µg/mL (≈ 2.33 µM); in test [9] it was 12.5 µg/mL (≈ 29.1 µM); in [10] (M.bovis BCG Tokyo, agar dilution), 3.1 µg/mL (≈ 7.21 µM). Moreover, in [7], the “rescue of bacterial growth by supplementation with vitamin K” value was “not completely rescued”. Also, the “more effective in killing nonreplicating bacteria than ethambutol” value in test [11] (setting [13]) is on record as 320 fold. Moreover, the “more effective in killing nonreplicating bacteria than isoniazid” value in test [11] (setting [13]) stood at 180 fold. In addition, the “more effective in killing nonreplicating bacteria than rifampicin” value in test [11] (setting [13]) amounted to 3 fold. The “colonies after treatment of nonreplicating Mtb” value in test [11] (50 μg/mL, 96 h exposure) was “no countable colonies”. For the same compound, in test [12], the “upregulation of DosS or DosR” value is on record as “did not upregulate”.
For `NNC(=O)c1ccncc1` [INH, isoniazid], the MIC in test [1] (setting [14]) was 0.05 µg/mL (≈ 0.365 µM); in test [4] (Mycobacterium avium), over 25 µg/mL; in test [5] (setting [14]), over 25 µg/mL; in test [6] (setting [15]) it was 12.5 µg/mL (≈ 91.1 µM); in [8] (setting [14]), 0.1 µg/mL (≈ 0.729 µM); in test [10] (setting [16]) it was 0.1 µg/mL (≈ 0.729 µM).
`CO[C@H]1/C=C/O[C@@]2(C)Oc3c(C)c(O)c4c(O)c(c(/C=N/N5CCN(C)CC5)c(O)c4c3C2=O)NC(=O)/C(C)=C\C=C\[C@H](C)[C@H](O)[C@@H](C)[C@@H](O)[C@@H](C)[C@H](OC(C)=O)[C@@H]1C` [RFP, rifampicin]: the minimum inhibitory concentration (MIC) in test [1] (setting [14]) is over 25 µg/mL; in test [4] (Mycobacterium avium), 3.1 µg/mL (≈ 3.77 µM); in test [6] (setting [15]), 3.1 µg/mL (≈ 3.77 µM); in [8] (setting [14]) it was 0.2 µg/mL (≈ 0.243 µM); in [10] (setting [16]) it was 0.1 µg/mL (≈ 0.122 µM).
